“Also recorded” adds a separate entry of the source.
What was measured:
[1] = Zeta potential of peptide-DNA polyplexes; assay type: physicochemical; conditions: positive (+ mV); peptide-DNA polyplex 0.5 nmol peptide per µg DNA, 5 mM Hepes, pH 7.4 (footnote), mean of ten measurements
In short: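 Polyplex was made in 5 mM Hepes at 30 µg/ml DNA with 15 nmol/ml peptide. Zeta potential was read on a ZetaPlus instrument straight after QELS particle sizing at a 90° scatter angle, as the mean of ten measurements.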

CHO cells = assay: In vitro gene transfer; assay type: cell-based; conditions: 10 µg pGL3, luciferase at 24 hrs, Fig. 5
In short: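 Cells: CHO, 5 × 10^5 per 35 mm well, grown to about 50% confluency in MEM with 2 or 10% FBS, 1 mM sodium pyruvate and pen/strep. Polyplexes: peptide and pGL3 at 0.1–0.75 nmol peptide per µg DNA, in HBM (5 mM Hepes, 0.27 M mannitol, pH 7.5). Triplicate wells, 24 h. Luciferase RLU were converted to fmol by standard curve and normalized to mg protein (BCA).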

Erythrocytes = assay: RBC hemolysis assay; assay type: cell-based, mice; conditions: peptide DNA polyplexes (1.5 nmols and 7.5 µg pGL3), pH 7.4, Fig. 4C
In short: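 Erythrocytes from male ICR mouse heart blood (heparinized) were washed three times in 0.15 M PBS pH 7.4 and diluted to 1.5 × 10^8 cells/ml. 7.5 × 10^6 cells were added to the polyplexes (1.5 nmol peptide, 7.5 µg pGL3) in triplicate and held 1 h at 37°C, then filtered. Filtrate Abs410 nm was expressed against 100% lysis with water replacing PBS.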

[2] = system: HepG2, 3T3, and CHO cells; assay: In vitro gene transfer; assay type: cell-based; conditions: 0.5 nmol peptide per µg pGL3, 10 µg pGL3, luciferase at 24 hrs, Fig. 6
In short: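 Plating: HepG2, CHO or 3T3, 5 × 10^5 cells per 35 mm well, about 50% confluent. Transfection: 10 µg pGL3 polyplex (0.5 nmol peptide/µg DNA, 30 µg/ml DNA in 5 mM Hepes/0.27 M mannitol pH 7.5), added dropwise in triplicate for 24 h in MEM with 2 or 10% FBS. Read-out: lysate luciferase (0.5 mM D-luciferin injection, 10 s integration) as fmol per mg protein, mean ± SD of triplicates.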

| Substance | Zeta Potential [1] [mV] | Gene expression, fold greater than poly(Acr-Arg)4-Mal-melittin (CHO cells) | Hemolytic activity when combined with pGL3 (Erythrocytes) | Gene transfer, fold lower than poly(Acr-Arg)2–4-SS-melittin [2] |
| --- | --- | --- | --- | --- |
| (Acr-Arg)4-C-CWKKGIGAVLKVLTTGLPALISLIKRKRQQ (disulfide) [poly(Acr-Arg)4-SS-melittin] | 29 ± 2.6 | approximately 1000 fold | completely neutralized; also recorded: non hemolytic | – |
| W(Lys(Ac)-Arg)4-C-CWKKGIGAVLKVLTTGLPALISLIKRKRQQ (disulfide) [poly(Lys(Ac)-Arg)4-SS-melittin] | 20 ± 2.9 | – | – | – |
| (CWKKGIGAVLKVLTTGLPALISLIKRKRQQ)2 (disulfide) [Dimeric-melittin] | – | – | – | 10–100 fold |
| (Acr-Arg)2-C-CWKKGIGAVLKVLTTGLPALISLIKRKRQQ (disulfide) [poly(Acr-Arg)2-SS-melittin] | 25 ± 2.2 | – | – | – |
| (Acr-Arg)3-C-CWKKGIGAVLKVLTTGLPALISLIKRKRQQ (disulfide) [poly(Acr-Arg)3-SS-melittin] | 29 ± 4.5 | – | – | – |

Source: publication PMC2813064 (Bioconjugate chemistry, 2010)
